One series concerns MCF7. As to the kind of experiment: Inhibition of NRF2/ARE (unknown origin) transfected in human MCF7 cells assessed as cellular activity preincubated with compound for 1 hrs followed by tBHQ addition and measured after 24 hrs by steady-glo luciferase assay relative to control. As to conditions: time 25.0 hrs, dose or concentration not given here. Also on record: concentration or dose not given beside the values. Format: cell-based.

Series [1] is described as follows: Solubility of the compound in pH 7.4 PBS buffer. In kind it is physicochemical.
Series [2] has as its system A549. Kind of series: Antiproliferative activity against human A549 cells assessed as inhibition of cell growth incubated for 72 hrs by MTT assay. Format: functional. Also on record: scale not given: the % may be the effect or the level left. In short, it runs like this: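 A549 human lung cancer cells exposed to a single 5 μmol L⁻¹ dose for 72 h; viability read by MTT assay.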
For orientation: Formazan colour is commonly taken as a measure of viable cells.

In series [3] the target is T1, Nuclear factor erythroid 2-related factor 2 (Homo sapiens) (UniProt Q16236).
T1 sequence (whole entry): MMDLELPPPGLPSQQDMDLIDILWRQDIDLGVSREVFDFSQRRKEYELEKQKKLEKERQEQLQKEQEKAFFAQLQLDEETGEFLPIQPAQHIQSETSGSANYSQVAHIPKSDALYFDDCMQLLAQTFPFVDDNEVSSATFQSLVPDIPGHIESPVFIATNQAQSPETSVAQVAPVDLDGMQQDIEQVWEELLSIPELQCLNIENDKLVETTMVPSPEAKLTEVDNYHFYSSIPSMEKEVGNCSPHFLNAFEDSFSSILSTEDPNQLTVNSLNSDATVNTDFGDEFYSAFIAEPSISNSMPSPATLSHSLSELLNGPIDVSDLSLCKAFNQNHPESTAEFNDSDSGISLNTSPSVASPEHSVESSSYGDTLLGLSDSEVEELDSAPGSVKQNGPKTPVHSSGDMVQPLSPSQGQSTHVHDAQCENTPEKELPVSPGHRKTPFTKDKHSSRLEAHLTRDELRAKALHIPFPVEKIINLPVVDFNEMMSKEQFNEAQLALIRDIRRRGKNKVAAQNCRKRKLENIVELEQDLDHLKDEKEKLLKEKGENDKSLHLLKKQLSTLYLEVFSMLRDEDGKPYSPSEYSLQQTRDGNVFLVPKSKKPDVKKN
Kind of series: Inhibition of NRF2 signalling pathway in human A549 cells assessed as decrease in NQO1 mRNA level at 5 to 10 uM incubated for 24 hrs by RT-PCR analysis. Format: cell-based. As to conditions: dose 5-10 µM. In a few lines:
(§1)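 A549 cells incubated with compound 24 h; NQO1, GCLC, AKR1C2, GCLM mRNA by RT-PCR, normalized to GAPDH and DMSO vehicle; representative of 3 independent experiments.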

Series [4] addresses T1, Nuclear factor erythroid 2-related factor 2 (Homo sapiens). As to the kind of experiment: Inhibition of NRF2 signalling pathway in human A549 cells assessed as decrease in GCLC mRNA level at 5 to 10 uM incubated for 24 hrs by RT-PCR analysis. Format: cell-based. The following applies: dose 5-10 µM. In a few lines: as §1
Series [5] shares this target. As to the kind of experiment: Inhibition of NRF2 signalling pathway in human A549 cells assessed as decrease in AKR1C2 mRNA level at 5 to 10 uM incubated for 24 hrs by RT-PCR analysis. In kind it is cell-based. As to conditions: dose 5-10 µM. In short, it runs like this: as §1
Series [6] shares this target. As to the kind of experiment: Inhibition of NRF2 signalling pathway in human A549 cells assessed as decrease in GCLM mRNA level at 5 to 10 uM incubated for 24 hrs by RT-PCR analysis. In kind it is cell-based. As to conditions: dose 5-10 µM. In a few lines: as §1
Series [7] relates to A549. Kind of series: Antiproliferative activity against human A549 cells assessed as reduction in cell viability incubated for 72 hrs by MTT assay. In kind it is functional, cell-based. The following applies: A549, 72 h.
The next series concerns NCI-H358. Kind of series: Antiproliferative activity against human NCI-H358 cells assessed as reduction in cell viability incubated for 72 hrs by MTT assay. The following applies: NCI-H358, 72 h. Format: functional, cell-based.
Series [8] concerns A549. As to the kind of experiment: Induction of cell cycle arrest in human A549 cells assessed as accumulation of cells at G2/M phase at 3 uM incubated for 24 hrs by PI staining based flow cytometric analysis. Format: functional. In short, it runs like this:
(§2)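 A549 or H460 cells synchronized in low-serum medium 12 h, then inhibitor 24 h; propidium iodide staining, flow cytometry, univariate cell-cycle model (Watson pragmatic, G0/1 and G2/M peak constraints); % of total cells as mean ± SE, n = 2-3 independent experiments.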
For orientation: A flow cytometer gives signals particle by particle.

A further series deals with NCI-H460. As to the kind of experiment: Induction of cell cycle arrest in human NCI-H460 cells assessed as accumulation of cells at G2/M phase at 3 uM incubated for 24 hrs by PI staining based flow cytometric analysis. Format: functional. In a few lines:
as §2

The test system of series [9] is A549. Kind of series: Inhibition of cell migration in human A549 cells at 10 uM incubated for 24 hrs by DAPI staining based transwell migration assay relative to control. In kind it is functional. In short, it runs like this:
(§3)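 Transwell migration of A549 cells seeded in serum-free medium with DMSO vehicle or compound (1, 5, 10 μmol L⁻¹) in top chamber; bottom medium with compound and 5% FBS chemoattractant; 24 h, filters fixed, unmigrated cells removed, DAPI stain, 9 fields imaged per insert; two inserts per condition, n = 2-3; one- or two-way ANOVA vs vehicle.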

The subject of series [10] is A549. Kind of series: Inhibition of cell migration in human A549 cells at 1 uM incubated for 24 hrs by DAPI staining based transwell migration assay. In kind it is functional. In short, it runs like this: as §3
The subject of series [11] is A549. Kind of series: Inhibition of cell migration in human A549 cells at 5 uM incubated for 24 hrs by DAPI staining based transwell migration assay relative to control. Format: functional. In short, it runs like this:
as §3

In brackets after ≈: the same amount, converted by molar mass. Activity calls are given as the source filed them. The calls are words filed in the database; no cut-off is given here.

As to `Cc1ccnc(Nc2ncc(-c3ccccc3)cc2C#N)c1`, in the series with MCF7, the inhibition turned out to be 46.7%. The same molecule gave a solubility in series [1] of 209 µM (≈ 59.8 µg/mL). Also, in the series with A549 [2], the Activity turned out to be 59.8%. The inhibition result in [3], in series [4], in series [5] and in [6] was “Active” throughout. Also, the IC50 stood at 610 nM with A549 [7] and 580 nM in the series on NCI-H358. In addition, the result in the series on A549 [8] and in the series with NCI-H460 was Active. This molecule also returned an inhibition at 10 µM in the series on A549 [9] of 79%. Also, in the series on A549 [10], the inhibition entry was “inactive”. Besides, the inhibition at 5 µM in the series with A549 [11] came to 72%.

The term inhibition denotes how much of the control response was suppressed. By solubility is commonly meant the dissolved amount per volume that the medium holds. Usually IC50 stands for the concentration at which inhibition is half-maximal.

(Values after ChEMBL document CHEMBL5230161, “Exploring structural effects in a new class of NRF2 inhibitors” (RSC Med Chem, 2023).)
